Results taken from ChEMBL document CHEMBL1795258, “A diazen-1-ium-1,2-diolated nitric oxide donor ester prodrug of 3-(4-hydroxymethylphenyl)-4-(4-methanesulfonylphenyl)-5H-furan-2-one: synthesis, biological evaluation and nitric oxide release studies” (Bioorg Med Chem Lett, 2011).

Assays:
Rattus norvegicus = test: Antiinflammatory activity in po dosed rat assessed as inhibition of carrageenan-induced foot paw edema after 3 hrs; assay type: functional
Method in brief: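 Carrageenan-induced rat paw edema; test compound given orally, edema inhibition read at 3 h; potency reported as ED50 in μmol/kg.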

[1] = Prodrug activation in 1.0 x 10^-2 mM of phosphate buffered saline at pH 7.4 assessed as nitric oxide release after 1.5 hrs by Griess reaction; assay type: physicochemical; details: buffer, pH 7.4, 1.5 h
Method in brief: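 Compound at 1.0 × 10^-2 mM in pH 7.4 phosphate buffer with a little DMSO, 37 °C for 1.5 h. NO measured as nitrite by Griess reaction, expressed as % of theoretical 2 mol NO per mol. Mean of n = 3, variation ≤0.5%.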

[2] = Prodrug activation in 1.0 x 10^-2 mM of phosphate buffered saline at pH 7.4 assessed as nitric oxide release after 1.5 hrs by Griess reaction in presence of rat serum; details: pH 7.4, 1.5 h
Method in brief: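 Compound at 1.0 × 10^-2 mM in pH 7.4 phosphate buffer with a little DMSO plus 90 μL rat serum in 2.4 mL, 37 °C for 1.5 h. Nitrite quantified by Griess reaction as % of theoretical 2 mol NO per mol. Mean of n = 3, variation ≤0.5%.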

Mesenteric artery [3] = test: Inhibition of phenylephrine-induced vasoconstriction in Long Evans rat mesenteric arteries treated 45 mins before phenylephrine challenge; assay type: functional
Method in brief: (§1)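 Second-order mesenteric arteries (<250 in diameter, ~2 mm long) dissected in cold (0–4 °C) HEPES-buffered phosphate saline, pH 7.4. Mounted on isometric wire myograph and pretreated 45 min with test compound (1 μM) or DMSO. Constriction to phenylephrine 10^-7–5 × 10^-5 M then recorded.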

Mesenteric artery [4] = test: Inhibition of phenylephrine-induced vasoconstriction in Long Evans rat mesenteric arteries assessed as maximum response treated 45 mins before phenylephrine challenge (reference value: 2.13 +/- 0.23 g/mm); assay type: functional; method in brief: as §1
[5] = target: T1, Prostaglandin G/H synthase 1 (Ovis aries, UniProt P05979); test: Inhibition of ovine COX1 by enzyme immuno assay
T1 sequence (P05979 whole entry): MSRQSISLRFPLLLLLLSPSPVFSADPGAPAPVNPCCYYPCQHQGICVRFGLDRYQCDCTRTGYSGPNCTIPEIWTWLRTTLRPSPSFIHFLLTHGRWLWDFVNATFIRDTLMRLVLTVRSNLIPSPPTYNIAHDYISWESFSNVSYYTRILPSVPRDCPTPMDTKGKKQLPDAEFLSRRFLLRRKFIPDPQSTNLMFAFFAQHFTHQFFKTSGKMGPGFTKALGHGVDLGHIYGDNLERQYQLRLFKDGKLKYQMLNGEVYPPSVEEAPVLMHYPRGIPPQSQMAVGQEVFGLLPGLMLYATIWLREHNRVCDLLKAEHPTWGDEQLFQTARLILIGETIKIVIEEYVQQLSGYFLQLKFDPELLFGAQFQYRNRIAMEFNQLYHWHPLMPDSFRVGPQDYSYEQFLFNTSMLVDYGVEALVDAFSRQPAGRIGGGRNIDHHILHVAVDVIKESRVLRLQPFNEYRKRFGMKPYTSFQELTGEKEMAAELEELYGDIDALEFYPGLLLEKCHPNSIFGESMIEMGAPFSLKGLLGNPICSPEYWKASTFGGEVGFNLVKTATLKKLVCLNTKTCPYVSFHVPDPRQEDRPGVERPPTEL

Mesenteric artery [6] = test: Inhibition of acetylcholine-induced relaxation in Long Evans rat phenylephrine pre-constricted mesenteric arteries assessed as maximum response (reference value: 0.38 +/- 0.01 g/mm); assay type: functional
Mesenteric artery [7] = test: tissue or blood; details: Rattus norvegicus, Long Evans

Activity [1] [%]	Activity [2] [%]	IC50 (Mesenteric artery [3]) [nM]	IC50 [5] [nM]	IC50 (Mesenteric artery [7]) [nM]	Structure (SMILES)	ED50 (Rattus norvegicus) [µmol/kg]	IC20 (Mesenteric artery [3]) [nM]	Activity (Mesenteric artery [4]) [g/mm]	Activity (Mesenteric artery [6]) [g/mm]
4.2	38.4	1750	> 100000		CC(=O)OCO/N=[N+](/[O-])N1CCC[C@@H]1C(=O)OCc1ccc(C2=C(c3ccc(S(C)(=O)=O)cc3)COC2=O)cc1	72.2	1370	1.17	
		1680	33100	95	CS(=O)(=O)c1ccc(C2=C(c3ccc(CO)cc3)C(=O)OC2)cc1	113	1010	1.51	0.3
84.5	85				[Na+].[O-]/N=[N+](/[O-])N1CCC[C@@H]1CO				
		1660		88	CS(=O)(=O)c1ccc(C2=C(c3ccccc3)C(=O)OC2)cc1 [ROFECOXIB]	4.8	950	1.32	0.23
